# Screens as filed in PubChem.
# TRPC4 agonist = TRPC4 (mouse) channel activation; 310,000 compounds, 0.49% hits; HEK293 TRPC4beta/mu-opioid, Fluo4 calcium fluorescence; hits give high values; B-score at 10 µM; AID 2237; Q9QUQ5;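 active = B-score above 5 SD of library B-scores, and initial fluorescence ratio not above library mean plus 5 SD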;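 also: positive B-score marks a calcium rise read as TRPC4 activation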
#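 Test system: HEK293 cells stably co-expressing mouse TRPC4beta and mu-opioid receptor | Schedule: Fluo4 dye loading 45 min at room temperature, 110 s recording | Measured by: Kinetic Fluo4 calcium fluorescence, 5 s baseline at 1 Hz | Evaluation: B score of integrated ratio | Controls: Buffer (low) and maximal DAMGO (high)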
# TRPC6 inhibitor = inhibitors of mouse TRPC6 channel | Q61143 | HEK293-TRPC6, membrane potential dye, ACh-evoked depolarization; hits give low values | B-score at 10 µM | 310,000 compounds, 1.1% hits;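 active = B-score under library mean minus 3 SD, initial fluorescence not abnormally high, positive integrated signal ratio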;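 also: B-score derived from integrated fluorescence ratio over the kinetic read; more negative B-score means stronger inhibition of depolarization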
# Target sequence (Q61143 whole entry, looked up): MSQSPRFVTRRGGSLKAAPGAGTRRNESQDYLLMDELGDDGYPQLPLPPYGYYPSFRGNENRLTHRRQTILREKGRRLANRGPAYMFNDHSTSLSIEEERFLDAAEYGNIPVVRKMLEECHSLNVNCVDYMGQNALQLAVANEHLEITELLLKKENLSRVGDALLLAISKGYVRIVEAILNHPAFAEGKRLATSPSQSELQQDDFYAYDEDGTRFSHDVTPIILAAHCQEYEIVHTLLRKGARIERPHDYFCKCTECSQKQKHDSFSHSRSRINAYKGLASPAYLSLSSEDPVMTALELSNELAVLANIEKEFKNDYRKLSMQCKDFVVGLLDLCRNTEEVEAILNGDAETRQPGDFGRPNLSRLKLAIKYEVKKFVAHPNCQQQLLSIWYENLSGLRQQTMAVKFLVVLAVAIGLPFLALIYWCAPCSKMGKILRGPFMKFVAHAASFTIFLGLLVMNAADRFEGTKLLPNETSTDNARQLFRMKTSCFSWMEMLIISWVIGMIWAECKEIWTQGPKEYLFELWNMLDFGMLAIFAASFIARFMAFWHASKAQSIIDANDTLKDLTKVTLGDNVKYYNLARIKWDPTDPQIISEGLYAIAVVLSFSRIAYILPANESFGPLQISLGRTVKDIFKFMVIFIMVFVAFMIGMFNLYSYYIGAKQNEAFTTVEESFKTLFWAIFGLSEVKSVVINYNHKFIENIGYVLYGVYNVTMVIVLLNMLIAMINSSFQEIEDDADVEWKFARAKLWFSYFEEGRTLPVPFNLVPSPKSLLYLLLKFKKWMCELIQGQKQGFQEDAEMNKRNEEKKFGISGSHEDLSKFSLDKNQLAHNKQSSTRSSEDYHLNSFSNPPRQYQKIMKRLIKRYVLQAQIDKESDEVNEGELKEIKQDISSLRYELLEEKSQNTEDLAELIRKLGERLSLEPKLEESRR
# TRPC6 act = mouse TRPC6 channel activation; AID 2550; B-score at 10 µM; HEK293-TRPC6 membrane potential dye fluorescence; hits give high values; 310,000 compounds, 0.13% hits; Q61143;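 active = B-score of the integrated fluorescence ratio above library mean plus 3 SD, and starting fluorescence ratio within library mean plus 5 SD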;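 also: higher score means more depolarization so channel activation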
# TRPC4 potent = allosteric potentiators of mouse TRPC4 channel | Q9QUQ5 | HEK293 TRPC4beta/mu-opioid, DAMGO EC20, Fluo-4 Ca2+ flux; hits give high values | B-score at 10 µM | 310,000 compounds, 0.42% hits | AID 2227;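 active = B-score of calcium response area above 5 SD of library B-scores, with initial fluorescence ratio within 5 SD of library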;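 also: B-score of integrated fluorescence ratio over time as area under calcium response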
# TRPC4 inh = blocks the mouse TRPC4 cation channel. HEK293 TRPC4beta/mu-opioid, DAMGO-evoked Fluo4 calcium flux; hits give low values. B-score at 10 µM. 300,000 compounds, 0.39% hits. AID 2247;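 active = B-score over 3 SD under the library average, no early fluorescence shift, positive overall ratio signal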
#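 Assay system: Stable TRPC4beta/mu-opioid receptor HEK293 cells | Reagent: DAMGO in two steps, submaximal then maximal | Compound dosing: Single concentration per test compound | Signal: Fluo4 Ca2+ flux fluorescence | Evaluation: Per-well B score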
# TRPC4 sel inh 2 = second check of whether TRPC6 inhibitors also affect mouse TRPC4; shares compounds with TRPC6 inhibitor; HEK293 TRPC4/MOR, membrane potential dye fluorescence; channel activated by saturating DAMGO dose; inhibition, % at 10 µM; 920 compounds, 42% hits;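 active = compounds whose fluorescence signal differed from control wells by over 3 SD, either direction, in both duplicate plates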
# TRPC4 spec = tests whether TRPC6 inhibitors also affect mouse TRPC4 | shares compounds with TRPC6 inhibitor | HEK293 TRPC4/mu-opioid, membrane potential fluorescence | activity change, negative = inhibition, % at 10 µM | 920 compounds, 61% hits;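 active = rise or fall in signal beyond 3 SD of buffer-only wells in both replicate plates, either sign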;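 also: integrated kinetic ratio of fluorescence range over baseline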
# HEK293 MPD ctr 2-1 = parental HEK293 nonspecific activity of TRPC6 inhibitors, second screen; shares compounds with TRPC6 inhibitor; parental HEK293 membrane potential dye fluorescence; maximal acetylcholine challenge after compound addition; signal change vs control, % at 10 µM; 920 compounds, 31% hits; AID 2779;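 active = membrane potential signal moving either way by over 3 SD of the maximum-effect control, in both duplicate plates, meaning non-specific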
# HEK293 MPD ctr-1 = parental HEK293 nonspecific activity of TRPC6 inhibitors; 920 compounds, 60% hits; shares compounds with TRPC6 inhibitor; parental HEK293 membrane potential dye fluorescence; membrane potential signal change, % at 10 µM;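 active = membrane potential signal shifting up or down by more than 3 SD of buffer-only wells, on both duplicate plates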
# HEK293 MPD ctr-2 = counter-screen for TRPC6 modulators: effect in parental HEK293 cells | shares compounds with TRPC6 inhibitor | membrane potential dye fluorescence | membrane potential signal change, % at 10 µM | 2,400 compounds, 51% hits | AID 488924;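 active = membrane potential signal moves up or down beyond 5 SD from buffer-only wells, on both duplicate plates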
# HEK293 MPD ctr 2-2 = second check of TRPC6 modulator effects in parental HEK293 cells. inhibition, % at 10 µM. 2,400 compounds, 14% hits. membrane potential dye fluorescence; after compound, maximal acetylcholine stimulation. shares compounds with TRPC6 inhibitor;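 active = membrane potential signal drops by more than 5 SD from the mean control signal, in both duplicate plates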;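 also: plate controls were acetylcholine ECmax control wells for no effect and buffer only wells for full effect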
# TRPC4/MOR mod = mouse TRPC4 off-target activity of TRPC6 modulators. shares compounds with TRPC6 inhibitor. HEK293 TRPC4/mu-opioid, membrane potential fluorescence. percent change from control (negative = decrease, positive = increase), % at 10 µM. 2,400 compounds, 69% hits;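 active = membrane potential signal moved up or down beyond 5 SD of buffer control wells, in both duplicate plates, actives on both sides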;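 also: plate controls were assay buffer wells for no effect and DAMGO maximal-effect wells for full effect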
# TRPC4/MOR inh 2 = mouse TRPC4 off-target activity of TRPC6 modulators, second screen. inhibition, % at 10 µM. AID 488928. HEK293 TRPC4/mu-opioid, membrane potential dye fluorescence; stimulated with maximal-effect DAMGO. 2,400 compounds, 55% hits. shares compounds with TRPC6 inhibitor;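 active = drop in membrane potential signal beyond 5 SD of the control wells in both duplicate plates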;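 also: TRPC4 counter screen for TRPC6 hits run under conditions tuned for TRPC6 not TRPC4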
# TRPC6 inh conf = confirmation of mouse TRPC6 inhibitors; shares compounds with TRPC6 inhibitor; HEK293-TRPC6, membrane potential dye, ACh-evoked depolarization; inhibition, % at 10 µM; 3,300 compounds, 43% hits;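 active = fluorescence ratio falls more than 5 SD below the full-stimulation control mean, in both duplicate runs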;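 also: integrated fluorescence ratio of peak minus minimum over baseline after agonist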
# TRPC6 act conf = confirmation of mouse TRPC6 activators | shares compounds with TRPC6 inhibitor | HEK293-TRPC6 membrane potential dye fluorescence, FDSS | activation, % at 10 µM | 2,800 compounds, 11% hits | AID 488961;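 active = ratio signal rise beyond 5 SD above unstimulated control wells' mean, seen in both duplicate runs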;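 also: plate controls were buffer EC0 wells for no effect and acetylcholine ECmax response for full effect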
# * marks the source's active call; other numbers are inactive results; i = inactive; . = not tested or not shown; + = active, no number. Compounds with a hit are over-represented: about 2.3% of the library has one in this group of screens.
SMILES,TRPC4 agonist,TRPC6 inhibitor,TRPC6 act,TRPC4 potent,TRPC4 inh,HEK293 MPD ctr-2,HEK293 MPD ctr 2-2,TRPC4/MOR mod,TRPC4/MOR inh 2,TRPC6 inh conf,TRPC6 act conf,others
CCn1c(/C=C/N(C)c2ccccc2)[n+](CC)c2ccc(Cl)cc21,i,-8.6*,i,i,i,.,.,.,.,65%*,i,TRPC4 sel inh 2=i;TRPC4 spec=-29%*;HEK293 MPD ctr 2-1=24%*;HEK293 MPD ctr-1=-411%*
OCCNc1c2ccccc2nc2ccccc12,i,-9.5*,i,i,i,-233%*,i,-38%*,46%*,56%*,i,
CCN(c1ccccc1)S(=O)(=O)c1ccc(OC)c(NC(=O)COc2ccc(C(C)=O)cc2)c1,i,i,i,i,i,.,.,.,.,.,.,
O=C(Nc1cc(F)ccc1F)N1CCN(c2ccnc3cc(Cl)ccc23)CC1,i,i,i,i,i,.,.,.,.,.,.,
CC12CCC(=O)N1C(C(=O)Nc1nnc(SCc3ccccc3)s1)CS2 (stereo unspecified),i,i,i,i,i,.,.,.,.,.,.,
CN(C)CCCN1c2ccc([N+](=O)[O-])cc2CCc2cc([N+](=O)[O-])ccc21,i,-12*,i,i,i,-358%*,86%*,-60%*,84%*,83%*,i,
CCOC(=O)c1[nH]ncc1CN1CCCC(C(=O)c2cccc3ccccc23)C1 (stereo unspecified),i,i,i,i,i,.,.,.,.,.,.,
Brc1ccc(-c2nc3ncccn3c2Nc2ccc3c(c2)OCCO3)o1,i,i,i,i,i,.,.,.,.,.,.,
COc1ccc(C2C3=C(CC(C)(C)CC3=O)Oc3ncn(CC(C)C)c(=N)c32)cc1 (stereo unspecified),i,i,i,i,i,.,.,.,.,.,.,
CN(CC(=O)Nc1ccc(Cl)c(C(F)(F)F)c1)C(=O)Cc1c[nH]c2ccccc12,i,-5.7*,i,i,i,i,i,-11%*,48%*,58%*,i,
COc1ccc(S(=O)(=O)N2CCN(c3ccc4nnc(-c5ccc(F)cc5)n4n3)CC2)cc1,i,-6.8*,i,i,i,.,.,.,.,i,i,TRPC4 sel inh 2=i;TRPC4 spec=i;HEK293 MPD ctr 2-1=i;HEK293 MPD ctr-1=i
CCc1ccccc1Nc1nc2ccccc2n1CC,i,i,i,i,i,.,.,.,.,.,.,
CCOC(=O)C1=NN(C(=O)c2ccc(C)cc2)C(O)(c2ccc(Cl)cc2)C1 (stereo unspecified),90*,-8*,18*,i,i,281%*,i,70%*,i,i,180%*,
Cc1ccccc1N(CC(=O)N/N=C/c1ccc(Cl)cc1)C(=O)c1ccccc1,i,i,i,i,i,.,.,.,.,.,.,
O=C(N/N=C/c1ccc2c(c1)OCO2)c1ccc2ccccc2n1,i,i,i,i,i,.,.,.,.,.,.,
CCOC(=O)C1CCN(S(=O)(=O)c2ccc3c(c2)NC(=O)CS3)CC1,i,i,i,i,i,.,.,.,.,.,.,
COCCSc1nc(N)c2c3c(sc2n1)CN(C)CC3,i,-9.4*,i,i,i,-148%*,i,-29%*,30%*,i,i,
COC(=O)C1=C(N)OC2=C(C(=O)CC(C)(C)C2)C1c1cc2c(cc1Cl)OCO2 (stereo unspecified),i,-9.3*,i,i,i,.,.,.,.,i,i,TRPC4 sel inh 2=34%*;TRPC4 spec=i;HEK293 MPD ctr 2-1=i;HEK293 MPD ctr-1=i
CCCCNCCCOc1ccc(C)cc1Br,i,i,i,i,i,.,.,.,.,.,.,
COc1ccc(-c2nc(CS(=O)CC(=O)NC3CCC(C)CC3)c(C)o2)cc1OC (stereo unspecified),i,-6.2*,i,i,i,i,i,13%*,29%*,71%*,.,
CC1CC(C)CN(c2nc3c(c(=O)n(C)c(=O)n3C)n2CCSc2ncccn2)C1 (stereo unspecified),i,i,i,i,i,.,.,.,.,.,.,
COc1ccc(NC(=O)C2CCCN(S(=O)(=O)c3ccc4c(c3)CC(C)N4C(C)=O)C2)cc1 (stereo unspecified),i,i,i,i,i,.,.,.,.,.,.,
CC1CCN(c2nc(/C=C/c3ccccc3)nc3ccccc23)CC1,i,-6.1*,i,i,i,i,i,-19%*,i,i,i,
COC(=O)c1cccc(CSC(=S)N2CCCC2)c1,i,i,13*,i,i,i,i,i,i,.,130%*,
COc1ccc(C)cc1NCc1ccc([N+](=O)[O-])cc1,i,i,i,i,i,.,.,.,.,.,.,
COc1ccccc1NC(=O)Nc1ccc2c(c1)CCC2,i,-5*,i,i,i,i,i,i,i,i,i,
Cc1ccc(C(CC(N)=O)c2ccco2)cc1 (stereo unspecified),i,i,i,i,i,.,.,.,.,.,.,
Nc1ccc(/C=C/C(=O)c2cccs2)cc1,92*,i,81*,i,i,+,+,291%*,76%*,.,543%*,
CC(C)NC(=O)CN(Cc1ccc2c(c1)OCO2)C(=O)CCC(=O)Nc1ccccn1,i,i,i,i,i,.,.,.,.,.,.,
COc1cc2c(cc1OC)C(c1ccc(-c3ccccc3Cl)o1)=NCC2,i,-6.2*,i,i,i,-190%*,i,-48%*,52%*,40%*,i,
